In test [1] the test system is Staphylococcus aureus. Description: Antibacterial activity against 10^6 CFU/ml oxacillin-susceptible Staphylococcus aureus ATCC 29213 after 18 hrs by NCCLS broth microdilution method. As to conditions: ATCC 29213, 18 h. The class given is functional. In outline: (§1)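 Broth microdilution per NCCLS, in 96-well plates; strains grown on Trypticase soy media. Compounds dissolved in 10% (v/v) acetone in water, serially diluted to 0.5–256 µg/mL (10 levels, twofold). Wells inoculated with 10⁶ cfu/mL suspension, 37 °C for 18 h. MIC = lowest concentration with no visible growth, converted to µM by molecular weight; average of at least four separate experiments.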

The subject of test [2] is Staphylococcus aureus. The test is described as follows: Antibacterial activity against 10^6 CFU/ml methicillin or oxacillin-resistant Staphylococcus aureus ATCC 43300 after 18 hrs by NCCLS broth microdilution method. The class given is functional. As to conditions: ATCC 43300, 18 h. In a few lines:
as §1
On the technique in general: In broth dilution the organism is exposed to a series of concentrations in liquid medium.

In test [3] the test system is Staphylococcus aureus. The test is described as follows: Antibacterial activity against Staphylococcus aureus 29213 at 150 ug/ml after 24 hrs by agar diffusion method. As to conditions: Staphylococcus aureus, 29213, 24 h; read-out: DIZ. It is filed as functional. In outline: (§2)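 Agar diffusion per NCCLS. Mueller-Hinton agar plates were swab-inoculated and dried 5 min. Sterile 1 cm discs were loaded with compound solution and placed on the plates. Incubation was 24 h at 37 °C (A. baumannii, E. coli, K. pneumoniae, S. aureus) or 30 °C (B. subtilis). Read-out was inhibition zone diameter, with ampicillin as positive control.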
(In general: In agar diffusion tests the substance spreads into inoculated agar from a disc or well.)

For a further test, the system named is Klebsiella pneumoniae. Description: Antibacterial activity against Klebsiella pneumoniae 13883 at 150 ug/ml after 24 hrs by agar diffusion method. The class given is functional. The conditions noted are these: Klebsiella pneumoniae, 13883, 24 h, read-out: DIZ. In a few lines: as §2
Another test deals with Acinetobacter baumannii. Description: Antibacterial activity against Acinetobacter baumannii 19606 at 150 ug/ml after 24 hrs by agar diffusion method. The class given is functional. As to conditions: Acinetobacter baumannii, 19606, 24 h, read-out: DIZ. In outline: as §2
The test system of the next test is Escherichia coli. Description: Activity of Escherichia coli pantothenate kinase. In a few lines:
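E. coli PanK, expressed and purified, at 278 nM in 50 mM Tris-HCl pH 7.6. Mix: ATP 1.5 mM, NADH 0.3 mM, phosphoenolpyruvate 0.5 mM, MgCl₂ 10 mM, KCl 20 mM, pyruvate kinase and lactate dehydrogenase (5 units each). Started by adding substrate (10–160). ADP formation was coupled to NADH loss, read at 340 nm, 25 °C. Kinetic parameters came from a Michaelis–Menten fit.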

For orientation: MIC means the lowest concentration that inhibits growth of the organism. Read a low MIC as greater potency. In general, Km refers to the concentration of substrate that gives half-maximal velocity. One may read the kcat as the maximal rate divided by the concentration of active sites.

Converted amounts (≈) assume the structure as drawn.

For the molecule `CCCCCNC(=O)CCNC(=O)[C@H](O)[C@@](C)(CO)Cc1ccccc1`, the MIC against Staphylococcus aureus [1] and with Staphylococcus aureus [2] was more than 703 µM each time. Moreover, the zone of inhibition at 150 µg/mL is 16 mm in the test with Staphylococcus aureus [3], less than 11 mm in the test on Klebsiella pneumoniae and less than 11 mm with Acinetobacter baumannii.
Take `CCCCCNC(=O)CCNC(=O)[C@H](O)[C@@](C)(CO)CC1CC1`: the MIC in the test with Staphylococcus aureus [1] and in the test with Staphylococcus aureus [2] was 24 µM (≈ 7.88 µg/mL) in each case. For the same molecule, the zone of inhibition at 150 µg/mL with Staphylococcus aureus [3] was 16 mm; in the test on Klebsiella pneumoniae it was less than 11 mm; with Acinetobacter baumannii it was less than 11 mm.
As for `CCCCCCCCCNC(=O)CCNC(=O)[C@H](O)C(C)(C)CO`, the minimal inhibitory concentration (MIC) with Staphylococcus aureus [1] and with Staphylococcus aureus [2] was 0.4 µM (≈ 0.138 µg/mL) throughout. The zone of inhibition at 150 µg/mL was 16 mm in the test with Staphylococcus aureus [3], less than 11 mm in the test with Klebsiella pneumoniae and less than 11 mm in the test on Acinetobacter baumannii.
As for `C=CC[C@](C)(CO)[C@@H](O)C(=O)NCCC(=O)NCCCCC`, the MIC in the test on Staphylococcus aureus [1] and in the test with Staphylococcus aureus [2] was 3.2 µM (≈ 1.01 µg/mL) in each case. Also, the zone of inhibition at 150 µg/mL is 16 mm in the test with Staphylococcus aureus [3], less than 11 mm in the test on Klebsiella pneumoniae and less than 11 mm with Acinetobacter baumannii. Further, the Michaelis constant (Km) with Escherichia coli amounted to 534 µM. In addition, the kcat in the test with Escherichia coli was 0.87 s⁻¹.
As for `C=CC[C@](C)(CO)[C@@H](O)C(=O)NCCC(=O)NCCCCCCCCC`, the MIC against Staphylococcus aureus [1] and with Staphylococcus aureus [2] was 1 µM (≈ 0.371 µg/mL) each time. Also, the zone of inhibition at 150 µg/mL in the test on Staphylococcus aureus [3] is 16 mm; in the test with Klebsiella pneumoniae, less than 11 mm; with Acinetobacter baumannii, less than 11 mm.
Take `CCCCCNC(=O)CCNC(=O)[C@H](O)[C@@](C)(CO)CCC`: the MIC in the test on Staphylococcus aureus [1] and against Staphylococcus aureus [2] was 13 µM (≈ 4.11 µg/mL) each time. Besides, the zone of inhibition at 150 µg/mL is 16 mm with Staphylococcus aureus [3], less than 11 mm in the test with Klebsiella pneumoniae and less than 11 mm in the test on Acinetobacter baumannii.
Take `CCCCCC[C@](C)(CO)[C@@H](O)C(=O)NCCC(=O)NCCCCC`: the minimal inhibitory concentration (MIC) with Staphylococcus aureus [1] and in the test on Staphylococcus aureus [2] was more than 715 µM in each case. Besides, the values for the zone of inhibition at 150 µg/mL in the test on Staphylococcus aureus [3], in the test on Klebsiella pneumoniae and in the test with Acinetobacter baumannii were 16 mm, less than 11 mm and less than 11 mm, respectively.
As to `CCCCCNC(=O)CCNC(=O)[C@H](O)C(CO)(CCC)CCC`, the minimum inhibitory concentration (MIC) with Staphylococcus aureus [1] and with Staphylococcus aureus [2] was more than 744 µM in each case. For the same molecule, the results for the zone of inhibition at 150 µg/mL in the test with Staphylococcus aureus [3], with Klebsiella pneumoniae and in the test with Acinetobacter baumannii were 16 mm, less than 11 mm and less than 11 mm, respectively.
`CCCCCNC(=O)CCNC(=O)[C@H](O)[C@@](C)(CO)CC1CCC1`: the MIC in the test with Staphylococcus aureus [1] and with Staphylococcus aureus [2] was 374 µM (≈ 128 µg/mL) in each case. Moreover, the zone of inhibition at 150 µg/mL is 16 mm with Staphylococcus aureus [3], less than 11 mm in the test with Klebsiella pneumoniae and less than 11 mm with Acinetobacter baumannii.
`CCCCCNC(=O)CCNC(=O)[C@H](O)C(C)(C)CO`: the minimum inhibitory concentration (MIC) against Staphylococcus aureus [1] and in the test on Staphylococcus aureus [2] was 7 µM (≈ 2.02 µg/mL) in each case. The zone of inhibition at 150 µg/mL was 16 mm in the test with Staphylococcus aureus [3], less than 11 mm with Klebsiella pneumoniae and less than 11 mm with Acinetobacter baumannii.
`CCCCCNC(=O)CCNC(=O)[C@H](O)[C@@](C)(CO)CC(C)C`: the minimal inhibitory concentration (MIC) is 101 µM (≈ 33.4 µg/mL) with Staphylococcus aureus [1] and 51 µM (≈ 16.9 µg/mL) in the test with Staphylococcus aureus [2]. Moreover, the zone of inhibition at 150 µg/mL in the test on Staphylococcus aureus [3] is 16 mm; in the test on Klebsiella pneumoniae, less than 11 mm; with Acinetobacter baumannii, less than 11 mm.
In the case of `C=CCC(CO)(CC=C)[C@@H](O)C(=O)NCCC(=O)NCCCCC`, the MIC in the test with Staphylococcus aureus [1] and with Staphylococcus aureus [2] was 376 µM (≈ 128 µg/mL) each time. In addition, the zone of inhibition at 150 µg/mL in the test on Staphylococcus aureus [3] was 16 mm; in the test with Klebsiella pneumoniae it was less than 11 mm; with Acinetobacter baumannii, less than 11 mm.
As for `CCCCCNC(=O)CCNC(=O)[C@H](O)[C@](C)(CC)CO`, the MIC against Staphylococcus aureus [1] and in the test with Staphylococcus aureus [2] was 7 µM (≈ 2.12 µg/mL) in each case. Besides, the zone of inhibition at 150 µg/mL is 16 mm in the test with Staphylococcus aureus [3], less than 11 mm in the test with Klebsiella pneumoniae and less than 11 mm with Acinetobacter baumannii.

These data come from ChEMBL document CHEMBL1765039, “Geminal dialkyl derivatives of N-substituted pantothenamides: synthesis and antibacterial activity” (2011).
